Activity calls are given as the source filed them. No cut-off for these calls is given here.
Legend:
HL-60 = test: Cytotoxicity against human HL60 cells up to 10 uM after 48 to 72 hrs by alamar blue assay; format: cell-based
HCC 2998 = test: Cytotoxicity against human HCC2998 cells up to 10 uM after 48 to 72 hrs by alamar blue assay; format: cell-based
SF-539 = test: Cytotoxicity against human SF539 cells up to 10 uM after 48 to 72 hrs by alamar blue assay; format: cell-based
[1] = Cytotoxicity against human CRL8155 cells up to 10 uM after 48 to 72 hrs by alamar blue assay; format: cell-based
[2] = target: T1, Calmodulin-domain protein kinase 1 (Toxoplasma gondii, UniProt Q9BJF5); format: cell-free, Plasma
T1 sequence (Q9BJF5 whole entry): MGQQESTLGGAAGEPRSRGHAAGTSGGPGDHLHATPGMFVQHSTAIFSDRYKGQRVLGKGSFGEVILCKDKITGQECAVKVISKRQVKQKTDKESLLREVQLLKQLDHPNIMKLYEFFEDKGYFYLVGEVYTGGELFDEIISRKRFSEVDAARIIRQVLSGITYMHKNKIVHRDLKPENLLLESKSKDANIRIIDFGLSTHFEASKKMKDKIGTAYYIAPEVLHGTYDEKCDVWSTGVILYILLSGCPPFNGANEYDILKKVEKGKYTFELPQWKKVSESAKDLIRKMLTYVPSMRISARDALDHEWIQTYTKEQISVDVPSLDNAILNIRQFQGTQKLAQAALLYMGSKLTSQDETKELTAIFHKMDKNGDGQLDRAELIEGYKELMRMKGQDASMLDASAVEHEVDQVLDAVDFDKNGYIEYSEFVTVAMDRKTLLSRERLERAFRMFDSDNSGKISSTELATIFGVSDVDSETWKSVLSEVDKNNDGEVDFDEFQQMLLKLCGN

Toxoplasma gondii = test: Antiparasitic activity against Toxoplasma gondii infected in human fibroblasts assessed as reduction of parasite invasion; format: functional, organism-based
Cryptosporidium parvum [3] = test: Antiparasitic activity against Cryptosporidium parvum sporozoites infected in human HCT8 cells assessed as reduction of parasites level treated 1 hr after infection measured after 24 hrs; format: functional, organism-based; details: HCT-8
Procedure, shortened: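 HCT-8 human intestinal cells infected with C. parvum sporozoites at a 1:1 ratio of HCT-8 cells to sporozoites. Cultures were exposed to a range of inhibitor concentrations starting 1 h after infection. Parasite numbers were counted after 24 h of infection.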

Cryptosporidium parvum [4] = test: Antiparasitic activity against Cryptosporidium parvum sporozoites infected in human HCT8 cells assessed as reduction of parasites level treated immediately after infection measured after 24 hrs; format: functional, organism-based; details: HCT-8
Procedure, shortened: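 Human intestinal HCT-8 cells were infected with C. parvum sporozoites, one sporozoite per host cell. Inhibitor was added at varying concentrations at the time of infection. Parasites present were counted 24 h after infection.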

Row | Compound | Activity (HL-60) | Activity (HCC 2998) | Activity (SF-539) | Activity [1] | IC50 [2] | Activity (Toxoplasma gondii) | Activity (Cryptosporidium parvum [3]) | Activity (Cryptosporidium parvum [4])
1 | CC(C)(C)n1nc(Cc2cccc3ccccc23)c2c(N)ncnc21 | Non-toxic | Non-toxic | Non-toxic | Non-toxic |  |  |  | 
2 | CC(C)n1nc(-c2ccc3c(c2)sc2ccccc23)c2c(N)ncnc21 |  |  |  |  | > 3 µM |  |  | 
3 | CCOc1ccc2cc(-c3nn(C(C)C)c4ncnc(N)c34)ccc2c1 | Non-toxic | Non-toxic | Non-toxic | Non-toxic |  |  |  | 
4 | COc1ccc2cc(-c3nn(C(C)C)c4ncnc(N)c34)ccc2c1 | Non-toxic | Non-toxic | Non-toxic | Non-toxic |  |  |  | 
5 | CCN1CCC(CCn2nc(Cc3cccc4ccccc34)c3c(N)ncnc32)CC1 | Non-toxic | Non-toxic | Non-toxic | Non-toxic |  |  |  | 
6 | CC(C)n1nc(-c2ccc3ccccc3c2)c2c(N)ncnc21 | Non-toxic | Non-toxic | Non-toxic | Non-toxic |  |  |  | 
7 | CC(C)(C)n1nc(-c2ccc3ccccc3c2)c2c(N)ncnc21 | Non-toxic | Non-toxic | Non-toxic | Non-toxic |  | Active | Dose-dependent effect | Dose-dependent effect
8 | CC(C)n1nc(-c2cnc3ccccc3c2)c2c(N)ncnc21 | Non-toxic | Non-toxic | Non-toxic | Non-toxic |  |  |  | 
9 | CC(C)n1nc(Cc2cccc3ccccc23)c2c(N)ncnc21 | Non-toxic | Non-toxic | Non-toxic | Non-toxic |  | Active | Dose-dependent effect | Dose-dependent effect
10 | CC(C)(C)n1nc(-c2cccc3ccccc23)c2c(N)ncnc21 | Non-toxic | Non-toxic | Non-toxic | Non-toxic |  |  | Dose-dependent effect | Dose-dependent effect
11 | CC(C)n1nc(-c2ccc(Cl)c(Cl)c2)c2c(N)ncnc21 | Non-toxic | Non-toxic | Non-toxic | Non-toxic |  |  |  | 
12 | Nc1ncnc2c1c(Cc1cccc3ccccc13)nn2CC1CCNCC1 | Non-toxic | Non-toxic | Non-toxic | Non-toxic |  |  |  | 
13 | CC(C)c1cccc(-c2nn(C(C)C)c3ncnc(N)c23)c1 | Non-toxic | Non-toxic | Non-toxic | Non-toxic |  |  |  | 
14 | CCN1CCC(Cn2nc(Cc3cccc4ccccc34)c3c(N)ncnc32)CC1 | Non-toxic | Non-toxic | Non-toxic | Non-toxic |  |  |  | 
15 | CCN1CCC(n2nc(Cc3cccc4ccccc34)c3c(N)ncnc32)CC1 | Non-toxic | Non-toxic | Non-toxic | Non-toxic |  |  |  | 
16 | CS(=O)(=O)N1CCC(n2nc(Cc3cccc4ccccc34)c3c(N)ncnc32)CC1 | Non-toxic | Non-toxic | Non-toxic | Non-toxic |  |  |  | 

Reference: ChEMBL document CHEMBL1782013, “Discovery of Potent and Selective Inhibitors of Calcium-Dependent Protein Kinase 1 (CDPK1) from C. parvum and T. gondii” (ACS Med Chem Lett, 2010)
